Assay [1] deals with Acinetobacter baumannii. As to the kind of experiment: Synergistic antibacterial activity against Acinetobacter baumannii ATCC 19606 at 60:1 compound to doxycycline ratio after 48 hrs by resazurin dye based microdilution broth checkerboard method. It counts as functional. The conditions noted are these: ATCC 19606 = CIP 70.34 = JCM 6841, 48 h. The gist of the method:
(§1)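 Checkerboard broth microdilution of drug pairs in tryptic soy broth on mid-log cultures (OD 0.5), 48 h at 37 °C. Growth read by resazurin (pink growth, blue no growth). MBC is blue retained over 4 h, CFU plating where needed. ΣFIC = C_A/MIC_A + C_B/MIC_B, taken at the growth/no-growth interface wells; ΣFIC <0.5 counts as synergy.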

The subject of assay [2] is Acinetobacter baumannii. Nature of the assay: Growth inhibition of Acinetobacter baumannii ATCC 19606 after 48 hrs by resazurin dye based microdilution method. In kind it is functional. As to conditions: ATCC 19606 = CIP 70.34 = JCM 6841, 48 h. The gist of the method: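 A. baumannii ATCC 19606 grown in tryptic soy broth, 37 °C with shaking, to mid-log (OD 0.5). Cultures treated with serial dilutions of inhibitor (DMSO stock 1 mg/100 μL), 48 h at 37 °C. Resazurin then added, 1 h at 37 °C with shaking. MIC is the lowest concentration staying blue; MBC is blue retained over 4 h, with CFU plating if needed (99.9% kill).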
On the technique in general: Resazurin is reduced to fluorescent resorufin, in cell work by metabolically active cells.

The test system of assay [3] is Staphylococcus aureus. As to the kind of experiment: Synergistic antibacterial activity against Staphylococcus aureus ATCC 25923 at 2:1 compound to doxycycline ratio after 48 hrs by resazurin dye based microdilution broth checkerboard method. The conditions noted are these: ATCC 25923, 48 h. It counts as functional. The gist of the method: as §1
For assay [4], the system named is Escherichia coli. Nature of the assay: Synergistic antibacterial activity against Escherichia coli ATCC 10798 at 2:1 compound to doxycycline ratio after 48 hrs by resazurin dye based microdilution broth checkerboard method. The conditions noted are these: ATCC 10798, 48 h. In kind it is functional. The gist of the method:
as §1

Assay [5] has as its system Acinetobacter baumannii. As to the kind of experiment: Synergistic bactericidal activity against Acinetobacter baumannii ATCC 19606 at 35:1 compound to doxycycline ratio after 48 hrs by resazurin dye based microdilution broth checkerboard method. In kind it is functional. The conditions noted are these: ATCC 19606 = CIP 70.34 = JCM 6841, 48 h, read-out: MBC99.9. The gist of the method:
as §1

Assay [6] relates to Escherichia coli. As to the kind of experiment: Synergistic bactericidal activity against Escherichia coli ATCC 10798 at 35:1 compound to doxycycline ratio after 48 hrs by resazurin dye based microdilution broth checkerboard method. In kind it is functional. As to conditions: ATCC 10798, 48 h, read-out: MBC99.9. The gist of the method:
as §1

For assay [7], the system named is Escherichia coli. As to the kind of experiment: Synergistic bactericidal activity against Escherichia coli ATCC 10798 at 2:1 compound to doxycycline ratio after 48 hrs by resazurin dye based microdilution broth checkerboard method. In kind it is functional. The conditions noted are these: ATCC 10798, 48 h, read-out: MBC99.9. The gist of the method: as §1
Assay [8] deals with Escherichia coli. Nature of the assay: Synergistic bactericidal activity against Escherichia coli ATCC 10798 at 60:1 compound to doxycycline ratio after 48 hrs by resazurin dye based microdilution broth checkerboard method. It counts as functional. The conditions noted are these: ATCC 10798, 48 h, read-out: MBC99.9. The gist of the method:
as §1

The test system of assay [9] is Klebsiella pneumoniae. As to the kind of experiment: Synergistic bactericidal activity against Klebsiella pneumoniae ATCC 8047 at 35:1 compound to doxycycline ratio after 48 hrs by resazurin dye based microdilution broth checkerboard method. As to conditions: ATCC 8047, 48 h, read-out: MBC99.9. It counts as functional. The gist of the method:
(§2)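 Microdilution broth checkerboard of the compound combined with doxycycline, using the resazurin broth method (48 h, 37 °C, blue = no growth). ΣFIC = C_A/MIC_A + C_B/MIC_B, taken at the growth–no growth interface wells; ΣFIC below 0.5 is scored as synergy. MBC for the fixed-ratio combinations read as the 4 h resazurin endpoint.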

The subject of assay [10] is Klebsiella pneumoniae. As to the kind of experiment: Synergistic antibacterial activity against Klebsiella pneumoniae ATCC 8047 at 2:1 compound to doxycycline ratio after 48 hrs by resazurin dye based microdilution broth checkerboard method. It counts as functional. The conditions noted are these: ATCC 8047, 48 h. The gist of the method: as §2
Assay [11] has as its system Acinetobacter baumannii. Nature of the assay: Synergistic antibacterial activity against multidrug-resistant Acinetobacter baumannii ATCC […] at 2:1 compound to doxycycline ratio after 48 hrs by resazurin dye based microdilution broth checkerboard method. In kind it is functional. As to conditions: ATCC BAA 18002, 48 h. The gist of the method:
as §2

The test system of assay [12] is Staphylococcus aureus. As to the kind of experiment: Bactericidal activity against Staphylococcus aureus ATCC 25923 after 48 hrs by resazurin dye based microdilution method. It counts as functional. As to conditions: ATCC 25923, 48 h, read-out: MBC99.9. The gist of the method:
(§3)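 Broth microdilution in tryptic soy broth. Mid-log cultures (OD600 0.5) treated with serial dilutions from a DMSO stock (1 mg per 100 μL) for 48 h at 37 °C. Resazurin (stock 0.02%) then added for 1 h at 37 °C. MIC is the lowest concentration staying blue; MBC is blue retained over 4 h (99.9% kill), with CFU plating when needed.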

Assay [13] concerns Acinetobacter baumannii. Nature of the assay: Potentiation of doxycycline-induced antimicrobial activity against Acinetobacter baumannii ATCC 19606 at 0.40 ug/ml in presence of 0.025 ug/ml doxycycline by microdilution broth checkerboard method. In kind it is functional, ATCC 19606 = CIP 70.34 = JCM 6841. The gist of the method:
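A. baumannii ATCC 19606 in a broth microdilution checkerboard with doxycycline, 96 concentration combinations. ΣFIC = C_A/MIC_A + C_B/MIC_B, taken for wells at the growth/no-growth interface; ΣFIC <0.5 counts as synergy.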
A general note: In broth dilution the organism is exposed to a series of concentrations in liquid medium.

Assay [14] has as its system Escherichia coli. Nature of the assay: Synergistic antibacterial activity against Escherichia coli ATCC 10798 at 60:1 compound to doxycycline ratio after 48 hrs by resazurin dye based microdilution broth checkerboard method. It counts as functional. As to conditions: ATCC 10798, 48 h. The gist of the method:
as §1

The subject of assay [15] is Acinetobacter baumannii. As to the kind of experiment: Synergistic antibacterial activity against Acinetobacter baumannii ATCC 19606 infected in C57BL/6 mouse assessed as survival rate at compound to doxycycline ratio of 35:1 at 60 mg/kg, ip administered as single dose measured for 5 days (reference value: <20%). It counts as functional. The conditions noted are these: ATCC 19606 = CIP 70.34 = JCM 6841, ip, 120 h. The gist of the method:
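C57BL/6 mice (n = 5 per group; 4 untreated controls) infected intraperitoneally with A. baumannii ATCC19606 grown at 37 °C and collected by centrifugation, at a dose giving 75% death. Single intraperitoneal dose (2 to 60 mg/kg) given 1 h after infection. Mice monitored for 5 days, with death as the end point; survival rate recorded.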

Assay [16] has as its system Acinetobacter baumannii. As to the kind of experiment: Synergistic antibacterial activity against Acinetobacter baumannii ATCC 19606 at 35:1 compound to doxycycline ratio after 48 hrs by resazurin dye based microdilution broth checkerboard method. In kind it is functional. As to conditions: ATCC 19606 = CIP 70.34 = JCM 6841, 48 h. The gist of the method:
as §2

For assay [17], the system named is Klebsiella pneumoniae. Nature of the assay: Synergistic antibacterial activity against Klebsiella pneumoniae ATCC 8047 at 60:1 compound to doxycycline ratio after 48 hrs by resazurin dye based microdilution broth checkerboard method. The conditions noted are these: ATCC 8047, 48 h. It counts as functional. The gist of the method:
as §1

The test system of assay [18] is Acinetobacter baumannii. As to the kind of experiment: Synergistic bactericidal activity against Acinetobacter baumannii ATCC 19606 at 2:1 compound to doxycycline ratio after 48 hrs by resazurin dye based microdilution broth checkerboard method. As to conditions: ATCC 19606 = CIP 70.34 = JCM 6841, 48 h, read-out: MBC99.9. In kind it is functional. The gist of the method:
as §1

Assay [19] relates to Pseudomonas aeruginosa. Nature of the assay: Synergistic antibacterial activity against Pseudomonas aeruginosa ATCC 27853 at 60:1 compound to doxycycline ratio after 48 hrs by resazurin dye based microdilution broth checkerboard method. It counts as functional. The conditions noted are these: ATCC 27853, 48 h. The gist of the method: as §1
Assay [20] relates to Pseudomonas aeruginosa. As to the kind of experiment: Synergistic bactericidal activity against Pseudomonas aeruginosa ATCC 27853 at 2:1 compound to doxycycline ratio after 48 hrs by resazurin dye based microdilution broth checkerboard method. It counts as functional. As to conditions: ATCC 27853, 48 h, read-out: MBC99.9. The gist of the method: as §1
Assay [21] relates to Escherichia coli. Nature of the assay: Growth inhibition of Escherichia coli ATCC 10798 after 48 hrs by resazurin dye based microdilution method. The conditions noted are these: ATCC 10798, 48 h. It counts as functional. The gist of the method:
as §3

Assay [22] has as its system Klebsiella pneumoniae. As to the kind of experiment: Synergistic bactericidal activity against Klebsiella pneumoniae ATCC 8047 at 60:1 compound to doxycycline ratio after 48 hrs by resazurin dye based microdilution broth checkerboard method. In kind it is functional. As to conditions: ATCC 8047, 48 h, read-out: MBC99.9. The gist of the method: as §1
The next assay relates to Vero. Nature of the assay: Cytotoxicity against African green monkey Vero cells after 72 hrs by MTT assay. In kind it is cell-based, Chlorocebus sabaeus. As to conditions: Chlorocebus sabaeus, Vero, 72 h; read-out: IC50. The gist of the method:
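Vero (ATCC CCL-81) cells in Eagle's MEM with 10% FBS and penicillin-streptomycin, in 96-well plates. Serial dilutions from 0.78 to 200 μg/mL. Tunicamycin, colistin or tobramycin as controls on each plate. Viability by MTT, giving IC50.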
On the technique in general: Tetrazolium assays rely on reduction of a dye to a coloured formazan, in cell work by metabolically active cells.

Converted amounts (≈) assume the structure as drawn.

As usually defined, the MIC is the lowest concentration that inhibits growth of the organism. In general, IC50 refers to the concentration that inhibits the measured activity by half. On to `C=C[C@]1(C)C[C@@H](OC(=O)CSC(C)(C)CNC(=O)[C@H](N)C(C)C)[C@]2(C)[C@H](C)CC[C@]3(CC[C@@H](O)[C@H]32)[C@@H](C)[C@@H]1O`, for which the MIC was determined as 0.5 µg/mL with Acinetobacter baumannii [1]; 1.75 µg/mL (≈ 3.09 µM) against Acinetobacter baumannii [2]; 12.5 µg/mL in the assay with Staphylococcus aureus [3]; 0.25 µg/mL in the assay with Escherichia coli [4]; 0.78 µg/mL with Klebsiella pneumoniae [10]; 1.56 µg/mL in the assay on Acinetobacter baumannii [11]. Also, the MIC came out at 0.25 µg/mL with Escherichia coli [14]; 0.4 µg/mL in the assay with Acinetobacter baumannii [16]; 1.56 µg/mL in the assay with Klebsiella pneumoniae [17]; 12.5 µg/mL in the assay with Pseudomonas aeruginosa [19]; 3.13 µg/mL (≈ 5.52 µM) in the assay on Escherichia coli [21]. Besides, the MBC in the assay on Acinetobacter baumannii [5] came to 2 µg/mL; in the assay with Escherichia coli [6] it was 1.56 µg/mL; in the assay on Escherichia coli [7], 1.56 µg/mL; in the assay with Escherichia coli [8], 1.56 µg/mL; in the assay with Klebsiella pneumoniae [9] it was 1.56 µg/mL; in the assay with Staphylococcus aureus [12] it was 25 µg/mL (≈ 44.1 µM). The values for the MBC in the assay on Acinetobacter baumannii [18], in the assay with Pseudomonas aeruginosa [20] and in the assay with Klebsiella pneumoniae [22] were 2 µg/mL, 12.5 µg/mL and 3.25 µg/mL, respectively. The “fractional inhibitory concentration index (FICI)” value in the assay on Acinetobacter baumannii [13] is given as 0.19. In addition, the survival at 60 mg/kg in the assay with Acinetobacter baumannii [15] was found to be 100%. The IC50 in the assay with Vero was determined as 45.3 µg/mL (≈ 79.9 µM).

The values above are taken from ChEMBL document CHEMBL4177542, “A New Combination of a Pleuromutilin Derivative and Doxycycline for Treatment of Multidrug-Resistant Acinetobacter baumannii” (J Med Chem, 2017).
